Measured values from ChEMBL document CHEMBL5532745, “Enzymatic Synthesis of Austroeupatol Esters with Enhanced Antiprotozoal Activity” (ACS Med Chem Lett, 2024).

Key:
Trypanosoma cruzi [1] = assay: Antiprotozoal activity against Trypanosoma cruzi Tulahuen strain amastigotes expressing Escherichia coli beta-galactosidase cultured in Vero cells assessed as growth inhibition incubated for 5 days; format: functional, organism-based; conditions: 120 h
Procedure, shortened: (§1)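 Vero cells infected with trypomastigotes carrying β-galactosidase; intracellular parasites exposed to compounds, growth inhibition read spectrophotometrically.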

Trypanosoma cruzi [2] = assay: Antiprotozoal activity against Trypanosoma cruzi Tulahuen strain amastigotes expressing Escherichia coli beta-galactosidase cultured in Vero cells assessed as growth inhibition at 10 uM incubated for 5 days relative to control; format: functional; conditions: 120 h, time 5 day, read-out: GI; procedure, shortened: as §1
Leishmania infantum [3] = assay: Antiprotozoal activity against Leishmania infantum MHOM/BR/2002/LPC-RPV promastigotes assessed as growth inhibition at 25 uM incubated for 5 days relative to control; format: functional; conditions: 120 h, time 5 day, read-out: GI
Trypanosoma cruzi [4] = assay: Antiprotozoal activity against Trypanosoma cruzi epimastigotes assessed as growth inhibition at 25 uM incubated for 5 days relative to control; format: functional; conditions: 120 h, time 5 day, read-out: GI
[5] = Cytotoxicity against African green monkey Vero cells incubated for 48 hrs by MTT assay; format: toxicity, cell-based; conditions: chlorocebus sabaeus
Procedure, shortened: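 Uninfected Vero cells exposed to compounds; viability read by MTT assay to estimate cytotoxicity for selectivity assessment.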

Leishmania infantum [6] = assay: Antiprotozoal activity against Leishmania infantum MHOM/BR/2002/LPC-RPV promastigotes assessed as growth inhibition at 25 uM incubated for 5 days; format: functional, organism-based

Row | IC50 (Trypanosoma cruzi [1]) | Molecule | inhibition of growth at 10 µM (Trypanosoma cruzi [2]) | inhibition of growth at 25 µM (Leishmania infantum [3]) | inhibition of growth at 25 µM (Trypanosoma cruzi [4]) | CC50 at 48 h [5] | IC50 (Leishmania infantum [6])
1 | 2260 nM | C=C1CC[C@@H]2[C@H](COC(=O)CCc3c[nH]c4ccccc34)[C@H](O)[C@H](O)C[C@@]2(C)[C@@H]1CCc1ccoc1 | 98.7% | 91.5% | 64.3% | < 10 µM | –
2 | – | C=C1CC[C@@H]2[C@H](COC(=O)CCCCCCCCCCC)[C@H](OC(=O)CCCCCCCCCCC)[C@H](O)C[C@@]2(C)[C@@H]1CCc1ccoc1 | 4.73% | 2.4% | 46.8% | – | –
3 | 2060 nM | C=C1CC[C@@H]2[C@H](COC(=O)CCCC[C@@H]3CCSS3)[C@H](O)[C@H](O)C[C@@]2(C)[C@@H]1CCc1ccoc1 | 95.2% | 47.7% | 58.5% | < 10 µM | –
4 | > 15000 nM | C=C1CC[C@@H]2[C@H](CO)[C@H](O)[C@H](O)C[C@@]2(C)[C@@H]1CCc1ccoc1 | 28% | 0% | 24.9% | 85.4 µM | –
5 | – | C=C1CC[C@@H]2[C@H](COC(C)=O)[C@H](O)[C@H](O)C[C@@]2(C)[C@@H]1CCc1ccoc1 | 22.7% | 15.7% | 21.6% | – | –
6 | – | C=C1CC[C@@H]2[C@H](COC(=O)CCCCCCCCCCCCCCC)[C@H](O)[C@H](O)C[C@@]2(C)[C@@H]1CCc1ccoc1 | 2.98% | 0% | 24.9% | – | –
7 | – | C=C1CC[C@@H]2[C@H](COC(=O)CCCCCCCCCCC)[C@H](O)[C@H](O)C[C@@]2(C)[C@@H]1CCc1ccoc1 | 12.5% | 29.1% | 69.7% | – | –
8 | – | C=C1CC[C@@H]2[C@H](COC(=O)CCCCCCCCCCCCCCC)[C@H](OC(=O)CCCCCCCCCCCCCCC)[C@H](O)C[C@@]2(C)[C@@H]1CCc1ccoc1 | 2.06% | 0% | 31.8% | – | –
9 | 8500 nM | C=C1CC[C@@H]2[C@H](COC(=O)CCCC)[C@H](O)[C@H](O)C[C@@]2(C)[C@@H]1CCc1ccoc1 | 99.1% | 94.1% | 93.5% | 19.3 µM | –
10 | – | C=C1CC[C@@H]2[C@H](COC(=O)CCCCCCC)[C@H](OC(=O)CCCCCCC)[C@H](O)C[C@@]2(C)[C@@H]1CCc1ccoc1 | 9.79% | 16.4% | 27.4% | – | –
11 | 7030 nM | C=C1CC[C@@H]2[C@H](COC(=O)CCCCCCC)[C@H](O)[C@H](O)C[C@@]2(C)[C@@H]1CCc1ccoc1 | 100% | 57.1% | 99.5% | 18.1 µM | –
12 | 940 nM | O=C(Cn1ccnc1[N+](=O)[O-])NCc1ccccc1 [BENZNIDAZOLE] | – | – | – | > 384 µM | –
13 | – | MEGLUMINE ANTIMONATE | – | – | – | – | 20 µM
